CHRM4 PAM: CHRM4 positive allosteric modulation | activation, % at 3 µM | CHO-K1 hM4/Gqi5, Fluo-8 calcium fluorescence, ACh EC20; 0% = ACh EC20, 100% = maximal ACh | P08173 | actives 0.4% (n = 360,000);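 active = activation above its plate's cutoff, the mean activation of sample wells plus 3 SD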
CHRM4 agonist: agonists of human muscarinic M4 receptor (CHRM4); P08173; CHO-K1 hM4/Gqi5, Fluo-8 calcium fluorescence; vehicle 0%, full acetylcholine response 100%; activation, % at 3 µM; actives 0.14% (n = 360,000); AID 624127;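 active = activation above the run mean over all test wells plus 3 SD, cut at about 32% in these data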;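 note: peak over basal fluorescence ratio per well then scaled between controls; 0% = DMSO wells and 100% = acetylcholine at EC100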
TAAR1 antagonist: human TAAR1 antagonism. Q96RJ0. CHO RD-HGA16 TAAR1, Fluo-8 calcium fluorescence, antagonist. inhibition, % at 3 µM. actives 1.5% (n = 360,000);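 active = inhibition above a per-plate cutoff, the mean inhibition of test compounds on that plate plus 3 SD, cut at about 49% in these data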;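 note: 0% = DMSO plus EC80 beta-PEA response and 100% = DMSO alone without agonist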
Target sequence (Q96RJ0 whole entry, looked up): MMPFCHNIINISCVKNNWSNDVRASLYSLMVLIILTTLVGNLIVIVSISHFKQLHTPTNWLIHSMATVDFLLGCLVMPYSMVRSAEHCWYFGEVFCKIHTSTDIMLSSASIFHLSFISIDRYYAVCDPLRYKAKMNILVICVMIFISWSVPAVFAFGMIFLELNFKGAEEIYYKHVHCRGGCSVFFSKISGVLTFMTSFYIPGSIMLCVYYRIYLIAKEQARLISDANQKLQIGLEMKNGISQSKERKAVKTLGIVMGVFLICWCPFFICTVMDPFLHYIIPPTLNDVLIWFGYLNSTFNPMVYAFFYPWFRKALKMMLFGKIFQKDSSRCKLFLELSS
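Test system: RD-HGA16 CHO cells with stable hTAAR1 and Gα16 / Probe or stimulus: EC80 β-phenethylamine stimulus / Times: seeding 17-24 h prior, 75-min 37 °C, 30-min RT dye loading / Detection: Fluo-8 calcium-sensitive fluorescence / Read-out basis: % inhibition scaled between DMSO and EC80 PEA controls / Repeats: singlicate, one well per test compound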
M4 antag: antagonists of human muscarinic M4 receptor (CHRM4); P08173; CHO-hM4 cells, ACh EC80, Fluo-8 calcium fluorescence; inhibition, % at 3 µM; actives 0.73% (n = 360,000); AID 624125;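 active = inhibition above its plate's cutoff, the mean inhibition of sample wells plus 3 SD, cut at about 27% in these data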;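 note: 0% = acetylcholine EC80 with DMSO and 100% = DMSO without agonist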
TAAR1 ag: agonists of human TAAR1. CHO RD-HGA16 TAAR1, Fluo-8 calcium fluorescence; vehicle wells 0%, saturating PEA agonist 100%. actives 0.99% (n = 360,000). activation, % at 3 µM;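 active = activation above the mean activation of all test compounds in the run plus 3 SD, cut at about 38% in these data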
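Assay system – CHO-derived RD-HGA16 cells with stable Gα16 and human TAAR1 · Compound dosing – one-point dosing at 3 µM (nominal) · Incubation – 17-24 h seeding, 75 min 37 °C dye, 30 min RT · Measured by – kinetic Fluo-8 calcium fluorescence · Control set – DMSO vehicle as 0%, PEA at EC100 as 100% · Repeats – single well for each compound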
nonsel antag count: counter-screen for TAAR1 antagonists: nonselective antagonists. shares compounds with TAAR1 antagonist. counterscreen cell line, calcium fluorescence, antagonist mode. inhibition, % at 3 µM. actives 77% (n = 2,400). AID 651780; in the data active = inhibition above about 22%;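 note: CHO-Ga16 host cells stimulated with ATP at an EC80 level; 0% = agonist EC80 plus vehicle and 100% = vehicle without agonist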
TAAR1 antag conf: human TAAR1 antagonism, confirmed | actives 40% (n = 2,400) | inhibition, % at 3 µM | AID 651785 | shares compounds with TAAR1 antagonist | TAAR1-expressing cells, fluorescence antagonist read-out; in the data active = inhibition above about 49%;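 note: CHO-Ga16 host cells challenged with agonist PEA near its EC80; 0% = agonist at EC80 plus vehicle and 100% = vehicle with no agonist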
Ga16 ag counter: nonselective Ga16 agonist in TAAR1 antagonist counter-screen; activation, % at 3 µM; AID 651953; Ga16-expressing cells, calcium fluorescence, agonist counterscreen; shares compounds with TAAR1 antagonist; actives 18% (n = 2,400); in the data active = activation above about 12%;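 note: 0% = vehicle wells and 100% = saturating stimulus response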
TAAR1 ag counter: TAAR1 agonism, antagonist counter-screen; shares compounds with TAAR1 antagonist; hTAAR1 cell line, fluorescence activation, agonist mode; activation, % at 3 µM; actives 2% (n = 2,400); AID 651955; in the data active = activation above about 37%;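 note: CHO cells stably expressing TAAR1 with calcium dye readout; 0% = DMSO vehicle and 100% = full agonist response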
Numbers without * were called inactive; · = not tested or not shown. Shown are actives, neighbours in structure and some others; about 3% of the full set was active somewhere.

SMILES	CHRM4 PAM	CHRM4 agonist	TAAR1 antagonist	M4 antag	TAAR1 ag	nonsel antag count	TAAR1 antag conf	Ga16 ag counter	TAAR1 ag counter
COc1cc(C)cc(OC)c1OCC(=O)Nc1cc(C)on1	-5	3	88*	6	-2	6	2	2	3
COCc1cc(N2CCNC[C@@H]2C)ccc1N1CCN(Cc2ccccc2)[C@@H](C)C1	·	·	3	·	3	·	·	·	·
O=C(Nc1ccc(N2CCN(C(=O)c3ccco3)CC2)c(Cl)c1)c1cc2ccccc2o1	-16	18	84*	51*	16	41*	67*	10	10
O=C1C2C3CCC(C3NCc3ccccc3)C2C(=O)N1Cc1ccccc1 (stereo unspecified)	-4	6	55*	0	6	20	34	6	9
COc1ccc(-c2nn(-c3ccccc3)cc2C(=O)N(C)CC(=O)Nc2cccc(F)c2)cc1	5	5	20	0	2	·	·	·	·
CC(C)CCNC(=O)c1cc(-c2cccs2)nc2ccccc12	-8	12	66*	-8	8	29*	46	6	3
COc1ccccc1N1CCN(C(=O)c2ccc(Br)o2)CC1	15	2	101*	-1	-3	9	15	11	15
COc1cccc(NC(=O)CN(C)C(=O)c2cc(-c3ccco3)nc3ccccc23)c1	-9	16	48	5	13	·	·	·	·
C[C@@H](CO)NC(=O)c1[nH]cnc1C(=O)Nc1ccccc1	·	·	-7	·	3	·	·	·	·
c1ccc(Cc2cnc(N3CCN(Cc4ccc5c(c4)OCCO5)CC3)nc2)cc1	·	·	-29	·	-1	·	·	·	·
CC1CCC(NC(=O)C(NS(=O)(=O)c2ccc(Br)cc2)C(C)C)CC1 (stereo unspecified)	5	0	-34	-5	2	·	·	·	·
CCCCn1nnnc1C(c1cc2ccccc2o1)N(CCC#N)Cc1ccccc1 (stereo unspecified)	-2	1	12	-13	4	·	·	·	·
O=C(NCCCCc1ccccc1)c1cccc(NC(=O)c2ccccc2)c1	-6	12	41	-2	5	·	·	·	·
CCC1Oc2ccc(C)cc2N(CC(=O)NCC2COc3ccccc3O2)C1=O (stereo unspecified)	-9	22	67*	-23	5	24*	49*	8	10
COc1ccc(-c2ccc(C(=O)Nc3cc(OC)c(OC)c(OC)c3)c3occc23)c(C)c1	-5	3	61*	6	0	30*	49*	9	10
COc1cc2[nH]c(=O)n(CCCCCC(=O)N3CC=C(c4ccccc4)CC3)c(=O)c2cc1OC	-15	8	63*	8	14	29*	49*	9	11
OC(c1ccccc1)(c1ccccc1)C1CCN(CCCOc2ccccn2)CC1	·	·	6	·	1	·	·	·	·
COc1cc(/C=C2/C(=N)N3C=CSC3=NC2=O)ccc1OCCCOc1ccccc1C	-4	2	64*	4	14	26*	43	4	4
COc1ccccc1N1CCN(C(=O)CSc2ncnc3scc(-c4ccccc4)c23)CC1	-10	7	56*	2	3	22*	33	5	10
COc1ccc(NC(=O)CN(C)C(=O)c2cc(-c3ccc(OC)cc3)nc3ccccc23)cc1	-6	23	70*	14	16	33*	60*	10	8
CC(C)Nc1ncnc2c1cnn2Cc1ccc(Cl)cc1	-3	12	7	1	5	·	·	·	·
Oc1ccccc1C1=Nc2nc3ccccc3n2C(c2ccccc2)C1 (stereo unspecified)	-2	4	54*	-8	13	31*	28	4	-3

Assay outcomes: PubChem, The Scripps Research Institute Molecular Screening Center
